According to ChEMBL document CHEMBL2021883, “Amino acid, dipeptide and pseudodipeptide conjugates of ring-substituted 8-aminoquinolines: synthesis and evaluation of anti-infective, β-haematin inhibition and cytotoxic activities” (Eur J Med Chem, 2012):
Converted amounts (≈) assume the structure as drawn. One block for each molecule: values may come before it. The source made the active and inactive calls. Unless noted, no cut-off for these calls is given here.

Key:
[1] = test system: Plasmodium falciparum; test: Antimalarial activity against chloroquine-sensitive Plasmodium falciparum D6 assessed as plasmodial LDH activity; format: functional, organism-based
[2] = test system: Pseudomonas aeruginosa; test: Antimicrobial activity against Pseudomonas aeruginosa ATCC 27853 by CLSI method; format: functional, organism-based
Outline: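 Antibacterial testing used CLSI/NCCLS broth dilution for aerobically growing bacteria, with 20 as the highest test concentration.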

[3] = test system: Plasmodium falciparum; test: Antimalarial activity against chloroquine-resistant Plasmodium falciparum W2 assessed as plasmodial LDH activity; format: functional, organism-based
[4] = Inhibition of beta-hematin formation; format: functional
[5] = test system: Escherichia coli; test: Antimicrobial activity against Escherichia coli ATCC 35218 by CLSI method; format: functional, organism-based
[6] = test system: Leishmania donovani; test: Antileishmanial activity against Leishmania donovani promastigote by Alamar Blue assay; format: functional, organism-based
[7] = test system: Mycobacterium intracellulare; test: Antimicrobial activity against Mycobacterium intracellulare ATCC 23068 by Franzblau method; format: functional, organism-based
[8] = test system: Vero; test: Cytotoxicity against african green monkey Vero cells upto 23.8 […] by neutral dye assay; format: cell-based, Chlorocebus sabaeus
Outline: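 Vero monkey kidney cells were exposed to compound up to a highest concentration of 23.8, with viability read by neutral red uptake.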

[9] = test system: Staphylococcus aureus; test: Antimicrobial activity against methicillin-resistant Staphylococcus aureus ATCC 43300 by CLSI method; format: functional, organism-based
[10] = test system: Staphylococcus aureus; test: Antimicrobial activity against Staphylococcus aureus ATCC 29213 by CLSI method; format: functional, organism-based
[11] = test system: Candida albicans; test: Antifungal activity against Candida albicans at 20 ug/ml; format: functional, organism-based
Outline: (§1)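 Broth dilution antifungal testing followed the NCCLS reference method for yeasts, with 20 as the highest test concentration. MIC was the lowest concentration with no detectable growth. MFC was the lowest concentration killing the organism.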

[12] = test system: Cryptococcus neoformans; test: Antifungal activity against Cryptococcus neoformans; format: functional, organism-based
Outline: (§2)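 Yeasts and A. fumigatus were tested by broth microdilution following the NCCLS antifungal standards. The highest test concentration was 20.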

[13] = test system: Candida albicans; test: Fungicidal activity against Candida albicans at 20 ug/ml; format: functional, organism-based; outline: as §1
[14] = test system: Aspergillus fumigatus; test: Antifungal activity against Aspergillus fumigatus; format: functional, organism-based; outline: as §2
[15] = Selectivity index, ratio of IC50 for african green monkey Vero cells to IC50 for chloroquine-resistant Plasmodium falciparum W2; format: toxicity, cell-based; conditions: Vero cells versus Plasmodium falciparum W2, read-out: Ratio IC50
[16] = Leishmania donovani, read-out: IC50

Compound: COc1cc(NC(C)CCCNC(=O)NCCC[C@@H](N)C(=O)O)c2ncccc2c1 (some centres not stated)
- IC50 [1]: Not Active
- Activity [2]: inactive
- IC50 [3]: Not Active
- IC50 [4]: > 1 mM
- Activity [5]: inactive
- IC50 [6]: Not Active
- IC90 [6]: inactive
- Activity [7]: inactive
- IC50 [8]: Non-toxic
- Activity [9]: inactive
- Activity [10]: inactive

Compound: COc1cc(NC(C)CCCNC(=O)C[C@H](NC(=O)[C@@H](N)CCCN)C(=O)O)c2ncccc2c1 (some centres not stated)
- Activity [2]: inactive
- Activity [5]: inactive
- Activity [7]: inactive
- Activity [9]: inactive
- Activity [10]: inactive

Compound: COc1cc(NC(C)CCCNC(=O)CC[C@@H](NC(=O)[C@H](N)CCCNC(=N)N)C(=O)O)c2nc(C(C)(C)C)ccc2c1 (some centres not stated)
- IC50 [1]: Not Active
- Activity [2]: inactive
- IC50 [3]: Not Active
- IC50 [4]: > 1 mM
- Activity [5]: inactive
- IC50 [6]: Not Active
- IC90 [6]: inactive
- Activity [7]: inactive
- IC50 [8]: Non-toxic
- Activity [9]: inactive
- Activity [10]: inactive

- MIC [7]: 0.63 µg/mL (≈ 1.9 µM)
Compound: O=C(O)c1cn(C2CC2)c2cc(N3CCNCC3)c(F)cc2c1=O [CIPROFLOXACIN]

- IC50 [4]: > 1 mM
Compound: COc1cc(NC(C)CCCN)c2ncccc2c1 (configuration not stated) [PRIMAQUINE]
- IC90 [6]: inactive
- IC50 [8]: Non-toxic

- IC50 [4]: 0.0029 mM
Compound: COc1cc(NC(C)CCCN)c2nc(C(C)(C)C)ccc2c1 (configuration not stated)

Compound: N=C(N)c1ccc(OCCCCCOc2ccc(C(=N)N)cc2)cc1 [PENTAMIDINE]
- IC90 ([6]; Leishmania donovani): 3.8 µg/mL (≈ 11.2 µM)

Compound: COc1cc(NC(C)CCCNC(=O)CC[C@@H](NC(=O)[C@H](N)CCCNC(=N)N)C(=O)O)c2ncccc2c1 (some centres not stated)
- IC50 [1]: Not Active
- Activity [2]: inactive
- IC50 [3]: Not Active
- IC50 [4]: > 1 mM
- Activity [5]: inactive
- IC50 [6]: Not Active
- IC90 [6]: inactive
- Activity [7]: inactive
- IC50 [8]: Non-toxic
- Activity [9]: inactive
- Activity [10]: inactive

Compound: COc1cc(NC(C)CCCNC(=O)CC[C@H](NC(=O)[C@@H](N)CCCN)C(=O)O)c2nc(C(C)(C)C)ccc2c1 (some centres not stated)
- IC50 [1]: Not Active
- Activity [11]: inactive
- Activity [2]: inactive
- IC50 [3]: Not Active
- IC50 [12]: 15 µg/mL (≈ 26.8 µM)
- MFC [12]: 20 µg/mL (≈ 35.8 µM)
- MIC [12]: 20 µg/mL (≈ 35.8 µM)
- IC50 [4]: > 1 mM
- Activity [5]: inactive
- IC50 [6]: Not Active
- IC90 [6]: inactive
- Activity [13]: inactive
- Activity [7]: inactive
- IC50 [8]: Non-toxic
- Activity [14]: inactive
- Activity [9]: inactive
- Activity [10]: inactive

Compound: COc1cc(NC(C)CCCNC(=O)[C@@H](CCCCN)NC(=O)[C@H](N)CCCCN)c2ncccc2c1 (some centres not stated)
- IC50 [1]: Not Active
- Activity [11]: inactive
- Activity [2]: inactive
- IC50 [3]: Not Active
- IC50 [12]: 3.5 µg/mL (≈ 6.79 µM)
- MFC [12]: 5 µg/mL (≈ 9.7 µM)
- MIC [12]: 5 µg/mL (≈ 9.7 µM)
- IC50 [4]: 0.31 mM
- Activity [5]: inactive
- IC90 ([6]; Leishmania donovani): 7 µg/mL (≈ 13.6 µM)
- IC50 [6, 16]: 3.5 µg/mL (≈ 6.79 µM)
- Activity [13]: inactive
- Activity [7]: inactive
- IC50 [8]: Non-toxic
- Activity [14]: inactive
- Activity [9]: inactive
- Activity [10]: inactive

Compound: COc1cc(NC(C)CCCNC(=O)CC[C@@H](NC(=O)[C@H](N)CCCN)C(=O)O)c2nc(C(C)(C)C)ccc2c1 (some centres not stated)
- IC50 [1]: Not Active
- Activity [2]: inactive
- IC50 [3]: Not Active
- IC50 [4]: > 1 mM
- Activity [5]: inactive
- IC50 [6]: Not Active
- IC90 [6]: inactive
- Activity [7]: inactive
- IC50 [8]: Non-toxic
- Activity [9]: inactive
- Activity [10]: inactive

Compound: COc1cc(NC(C)CCCNC(=O)NCCCC[C@H](N)C(=O)O)c2ncccc2c1 (some centres not stated)
- IC50 [1]: Not Active
- Activity [2]: inactive
- IC50 [3]: Not Active
- IC50 [4]: > 1 mM
- Activity [5]: inactive
- IC50 [6]: Not Active
- IC90 [6]: inactive
- Activity [7]: inactive
- IC50 [8]: Non-toxic
- Activity [9]: inactive
- Activity [10]: inactive

Compound: COc1cc(NC(C)CCCNC(=O)CC[C@H](NC(=O)[C@@H](N)CCCN)C(=O)O)c2ncccc2c1 (some centres not stated)
- IC50 [1]: Not Active
- Activity [2]: inactive
- IC50 [3]: Not Active
- IC50 [4]: > 1 mM
- Activity [5]: inactive
- IC50 [6]: Not Active
- IC90 [6]: inactive
- Activity [7]: inactive
- IC50 [8]: Non-toxic
- Activity [9]: inactive
- Activity [10]: inactive

Compound: COc1cc(NC(C)CCCNC(=O)CC[C@@H](NC(=O)[C@H](N)CCCCN)C(=O)O)c2ncccc2c1 (some centres not stated)
- IC50 [1]: Not Active
- Activity [2]: inactive
- IC50 [3]: Not Active
- IC50 [4]: > 1 mM
- Activity [5]: inactive
- IC90 ([6]; Leishmania donovani): 36 µg/mL (≈ 69.7 µM)
- IC50 [6, 16]: 20.1 µg/mL (≈ 38.9 µM)
- Activity [7]: inactive
- IC50 [8]: Non-toxic
- Activity [9]: inactive
- Activity [10]: inactive

Compound: COc1cc(NC(C)CCCNC(=O)[C@@H](CCCN)NC(=O)[C@H](N)CCCN)c2ncccc2c1 (some centres not stated)
- IC50 [1]: Not Active
- Activity [11]: inactive
- Activity [2]: inactive
- IC50 ([3]; Plasmodium falciparum, W2, read-out: IC50): 4.76 µg/mL (≈ 9.76 µM)
- IC50 [12]: 3.5 µg/mL (≈ 7.18 µM)
- MFC [12]: 5 µg/mL (≈ 10.3 µM)
- MIC [12]: 5 µg/mL (≈ 10.3 µM)
- IC50 [4]: 0.42 mM
- Activity [5]: inactive
- IC90 [6]: inactive
- IC50 [6, 16]: 40 µg/mL (≈ 82 µM)
- selectivity ratio [15]: > 5
- Activity [13]: inactive
- Activity [7]: inactive
- IC50 [8]: Non-toxic
- Activity [14]: inactive
- Activity [9]: inactive
- Activity [10]: inactive

Compound: COc1cc(NC(C)CCCNC(=O)CC[C@H](NC(=O)[C@@H](N)CCCCN)C(=O)O)c2ncccc2c1 (some centres not stated)
- IC50 [1]: Not Active
- Activity [2]: inactive
- IC50 [3]: Not Active
- Activity [5]: inactive
- IC50 [6]: Not Active
- IC90 [6]: inactive
- Activity [7]: inactive
- IC50 [8]: Non-toxic
- Activity [9]: inactive
- Activity [10]: inactive

Compound: COc1cc(NC(C)CCCNC(=O)NCCCC[C@H](N)C(=O)O)c2nc(C(C)(C)C)ccc2c1 (some centres not stated)
- IC50 [1]: Not Active
- Activity [2]: inactive
- IC50 [3]: Not Active
- IC50 [4]: > 1 mM
- Activity [5]: inactive
- IC50 [6]: Not Active
- IC90 [6]: inactive
- Activity [7]: inactive
- IC50 [8]: Non-toxic
- Activity [9]: inactive
- Activity [10]: inactive

Compound: COc1cc(NC(C)CCCNC(=O)CC[C@@H](NC(=O)[C@H](N)CCCN)C(=O)O)c2ncccc2c1 (some centres not stated)
- IC50 [1]: Not Active
- Activity [2]: inactive
- IC50 [3]: Not Active
- IC50 [4]: > 1 mM
- Activity [5]: inactive
- IC50 [6]: Not Active
- IC90 [6]: inactive
- Activity [7]: inactive
- IC50 [8]: Non-toxic
- Activity [9]: inactive
- Activity [10]: inactive

Compound: COc1cc(NC(C)CCCNC(=O)CC[C@H](NC(=O)[C@@H](N)CCCCN)C(=O)O)c2nc(C(C)(C)C)ccc2c1 (some centres not stated)
- IC50 [1]: Not Active
- Activity [11]: inactive
- Activity [2]: inactive
- IC50 [3]: Not Active
- IC50 [12]: 15 µg/mL (≈ 26.2 µM)
- MFC [12]: 20 µg/mL (≈ 34.9 µM)
- MIC [12]: 20 µg/mL (≈ 34.9 µM)
- IC50 [4]: > 1 mM
- Activity [5]: inactive
- IC50 [6]: Not Active
- IC90 [6]: inactive
- Activity [13]: inactive
- Activity [7]: inactive
- IC50 [8]: Non-toxic
- Activity [14]: inactive
- Activity [9]: inactive
- Activity [10]: inactive

Compound: COc1cc(NC(C)CCCNC(=O)C[C@@H](NC(=O)[C@H](N)CCCN)C(=O)O)c2ncccc2c1 (some centres not stated)
- IC50 [1]: Not Active
- Activity [11]: inactive
- Activity [2]: inactive
- IC50 [3]: Not Active
- IC50 [12]: 7 µg/mL (≈ 14.3 µM)
- MFC [12]: 10 µg/mL (≈ 20.5 µM)
- MIC [12]: 10 µg/mL (≈ 20.5 µM)
- IC50 [4]: > 1 mM
- Activity [5]: inactive
- IC50 [6]: Not Active
- IC90 [6]: inactive
- Activity [13]: inactive
- Activity [7]: inactive
- IC50 [8]: Non-toxic
- Activity [14]: inactive
- Activity [9]: inactive
- Activity [10]: inactive

Compound: COc1cc(NC(C)CCCNC(=O)C[C@@H](NC(=O)[C@H](N)CCCCN)C(=O)O)c2nc(C(C)(C)C)ccc2c1 (some centres not stated)
- IC50 [1]: Not Active
- Activity [2]: inactive
- IC50 [3]: Not Active
- IC50 [4]: > 1 mM
- Activity [5]: inactive
- IC50 [6]: Not Active
- IC90 [6]: inactive
- Activity [7]: inactive
- IC50 [8]: Non-toxic
- Activity [9]: inactive
- Activity [10]: inactive
